Measurements published in ChEMBL document CHEMBL5154742, “Thiosugar naphthalene diimide conjugates: G-quadruplex ligands with antiparasitic and anticancer activity” (Eur J Med Chem, 2022).
Calls of active or inactive are those of the source. The calls are words filed in the database; no cut-off is given here.

What was measured:
HT-29 = test: Cytotoxicity against human HT-29 cells assessed as reduction in cell viability incubated for 48 hrs by MTT assay; assay type: functional, cell-based; conditions: HT-29, 48 h
Method in brief: (§1)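 MTT assay: 5×10^3 cells per well in DMEM with 10% hiFBS (4.5 g/L glucose for HT-29, 1 g/L for MRC-5), exposed to increasing compound concentrations for 48 h at 37 °C. MTT added for 4 h, formazan dissolved in DMSO, absorbance read at 575 nm. IC50 from four-parameter logistic fit.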

[1] = Cytotoxicity against human MRC5 cells assessed as reduction in cell viability incubated for 48 hrs by MTT assay; assay type: toxicity, cell-based; method in brief: as §1
Trypanosoma brucei = test: Antitrypanosomal activity against Trypanosoma brucei incubated for 72 hrs by alamar blue dye based fluorimetry analysis; assay type: functional, organism-based
Method in brief: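 Bloodstream-form T. brucei S16 (Lister 427, MiTat 1.2), 1×10^3 per well in HMI-9 with 20% hiFBS, exposed to increasing compound concentrations for 72 h at 37 °C, 5% CO2. Resazurin then added for 4 h, cells lysed with SDS, fluorescence read at ex 550/em 590 nm. IC50 from four-parameter logistic fit; three independent runs, each in triplicate.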

Leishmania major = test: Antileishmanial activity against Leishmania major (MHOM/IL/80/Friedlin) promastigotes assessed as reduction in parasite growth incubated for 72 hrs by MTT assay; assay type: functional, organism-based
Method in brief: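 L. major Friedlin promastigotes, 1×10^6/mL in modified RPMI-1640 with 10% hiFBS, exposed to increasing compound concentrations for 72 h at 28 °C; proliferation read by MTT; IC50 from four-parameter logistic fit versus untreated controls.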

[2] = Drug uptake in Trypanosoma brucei at 10 uM incubated for 2 hrs by fluorescence based multiplate reader method; assay type: ADME
[3] = Selectivity index, ratio of IC50 for cytotoxicity against human MRC5 cells to IC50 for antileishmanial activity against Leishmania major (MHOM/IL/80/Friedlin) promastigotes; assay type: toxicity, cell-based; conditions: read-out: Selectivity Index
Method in brief: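 Selectivity index: MRC-5 IC50 divided by L. major promastigote IC50.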

[4] = Selectivity index, ratio of IC50 for cytotoxicity against human MRC5 cells to IC50 for antitrypanosomal activity against Trypanosoma brucei; assay type: toxicity, cell-based; conditions: MRC5 cells versus Trypanosoma brucei, read-out: Selectivity Index
Method in brief: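 Selectivity index: MRC-5 IC50 divided by T. brucei IC50.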

[5] = Selectivity index, ratio of IC50 for human MRC5 cells to IC50 for human HT-29 cells; assay type: toxicity; conditions: MRC5 cells versus HT-29 cells, read-out: Selectivity Index
Method in brief: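 Selectivity index: MRC-5 IC50 divided by HT-29 IC50.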

[6] = Drug uptake in human HT-29 cells at 10 uM incubated for 2 hrs by fluorescence based multiplate reader method; assay type: ADME, cell-based; conditions: ht-29, 2 h
Method in brief: (§2)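 225,000 trypsinized cells incubated with 10 μM compound in 0.75 mL medium for 2 h at 37 °C; washed three times with PBS, lysed in 3% SDS and sonicated. NDI fluorescence read at ex 485/em 535 nm, quantified against a calibration curve in cell lysate and normalized to BCA protein. Reported as % of compound added.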

[7] = Drug uptake in human MRC5 cells at 10 uM incubated for 2 hrs by fluorescence based multiplate reader method; assay type: ADME, cell-based; conditions: mrc5, 2 h; method in brief: as §2
Quadruplex DNA [8] = test: Binding affinity to parallel G-quadruplex DNA TGGGGT TGGGGT TGGGGT TGGGGT (unknown origin) by mass spectrometric analysis; assay type: nucleic-acid assay
Method in brief: (§3)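 Native ESI-FTICR MS in negative ion mode under soft conditions, in 100 mM ammonium acetate; DNA at 5 μM with ligand at 10 μM.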

Quadruplex DNA [9] = test: Binding affinity to human G-quadruplex telomeric DNA F21T (5'-duplex GGG TTAGGG TTAGGG TTAGGG-3') by mass spectrometric analysis; assay type: nucleic-acid assay; method in brief: as §3
Quadruplex DNA [10] = test: Binding affinity to human G-quadruplex telomeric DNA F21T (5'-duplex GGG TTAGGG TTAGGG TTAGGG-3') assessed as change in melting temperature at 1 uM incubated for 5 min by FRET assay; assay type: nucleic-acid assay
Method in brief: (§4)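 Fluorescently labelled oligonucleotide annealed (95 °C, 5 min) in 10 mM lithium cacodylate/90 mM LiCl, pH 7.2; 0.2 μM final, with or without ligand. Held 5 min at 25 °C, then heated 0.5 °C/min to 95 °C. Tm taken at normalized signal 0.5; ΔTm = Tm with ligand minus Tm without. Tested in duplicate.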

[11] = Drug localization in cytoplasm of Trypanosoma brucei at 5 uM incubated for 30 to 120 mins by DAPI staining based fluorescence microscopic analysis; assay type: ADME, subcellular; conditions: time 30-120 min
Method in brief: (§5)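 T. brucei at 1×10^7/mL exposed to 5 μM compound in FBS-free medium for 30 and 120 min at 37 °C; fixed in cold 4% paraformaldehyde, DAPI-stained and imaged by widefield microscopy. Compound excited with the 542–566 filter and emission collected at 578–610 nm.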

[12] = Drug localization in nucleus of human HT-29 cells at 25 uM incubated for 30 to 120 mins by DAPI staining based fluorescence microscopic analysis; assay type: ADME, subcellular; conditions: ht-29, 25 µM, time 30-120 min
Method in brief: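 HT-29 cells grown 24 h on coverslips in FBS-free medium, then exposed to 25 μM compound for 30 or 120 min at 37 °C. Mounted in DAPI medium and imaged by widefield fluorescence microscopy; compound emission collected at 578–610 nm, DAPI at 437–474 nm.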

[13] = Drug localization in nucleus of Trypanosoma brucei at 5 uM incubated for 30 to 120 mins by DAPI staining based fluorescence microscopic analysis; assay type: ADME, subcellular; conditions: time 30-120 min; method in brief: as §5
Quadruplex DNA [14] = test: Binding affinity to human G-quadruplex telomeric DNA F21T (5'-duplex GGG TTAGGG TTAGGG TTAGGG-3') assessed as change in melting temperature at 2 uM incubated for 5 min by FRET assay; assay type: nucleic-acid assay; method in brief: as §4

Row | IC50 (Trypanosoma brucei) | Drug uptake [2] | Drug uptake [6] | Drug uptake [7] | Activity (Quadruplex DNA [8]) | Activity (Quadruplex DNA [9]) | ΔTm (Quadruplex DNA [10]) | Drug uptake [11] | Drug uptake [12] | Drug uptake [13] | ΔTm (Quadruplex DNA [14]) | SMILES | IC50 (HT-29) | IC50 at 48 h [1] | IC50 (Leishmania major) | selectivity ratio [3] | selectivity ratio [4] | selectivity ratio [5]
1 | 80 nM | 6.1% |  |  |  |  |  |  |  |  |  | CN(C)CCCN1C(=O)c2ccc3c4c(c(NCc5cn(CCS[C@H]6O[C@H](CO)[C@@H](O)[C@H](O)[C@@H]6O)nn5)cc(c24)C1=O)C(=O)N(CCCN(C)C)C3=O | 880 nM | 2780 nM | 1520 nM | 1.8 | 34.7 | 3.2
2 | 2100 nM | 4.2% |  |  |  |  |  |  |  |  |  | O=C1c2ccc3c4c(c(NCc5cn(CCO[C@H]6O[C@H](CO)[C@@H](O)[C@H](O)[C@@H]6O)nn5)cc(c24)C(=O)N1CCN1CCOCC1)C(=O)N(CCN1CCOCC1)C3=O | 8520 nM | 30500 nM | > 50000 nM |  | 14.5 | 3.6
3 | 1180 nM |  |  |  |  |  |  |  |  |  |  | O=C1c2ccc3c4c(c(NCc5cn(CCS[C@@H]6O[C@H](CO)[C@@H](O)[C@H](O)[C@H]6O)nn5)cc(c24)C(=O)N1CCN1CCOCC1)C(=O)N(CCN1CCOCC1)C3=O | 28900 nM | 35700 nM | 30200 nM | 1.2 | 30.3 | 1.2
4 | 3320 nM | 6.1% | 3.2% | 0.8% |  |  |  |  |  |  |  | O=C1c2ccc3c4c(c(NCc5cn(CCO[C@@H]6O[C@H](CO)[C@@H](O[C@H]7O[C@H](CO)[C@@H](O)[C@H](O)[C@H]7O)[C@H](O)[C@H]6O)nn5)cc(c24)C(=O)N1CCN1CCOCC1)C(=O)N(CCN1CCOCC1)C3=O | 13000 nM | > 50000 nM | > 50000 nM |  | > 15 | > 3.8
5 | 40 nM |  |  |  | Active | Active | 10 °C |  |  |  |  | CN(C)CCCN1C(=O)c2ccc3c4c(c(NCc5cn(CCS[C@@H]6O[C@H](CO)[C@H](O)[C@H](O)[C@H]6O)nn5)cc(c24)C1=O)C(=O)N(CCCN(C)C)C3=O | 350 nM | 1550 nM | 740 nM | 2.1 | 38.7 | 4.4
6 | 730 nM | 3.2% |  |  |  |  |  |  |  |  |  | O=C1c2ccc3c4c(c(NCc5cn(CCS[C@H]6O[C@H](CO)[C@@H](O)[C@H](O)[C@@H]6O)nn5)cc(c24)C(=O)N1CCN1CCOCC1)C(=O)N(CCN1CCOCC1)C3=O | 3390 nM | 22600 nM | 21700 nM | 1.1 | 31 | 6.7
7 | 60 nM | 7% | 20.9% | 25.5% |  |  | 10 °C | Active | Active | Active |  | CN(C)CCCN1C(=O)c2ccc3c4c(c(NCc5cn(CCO[C@@H]6O[C@H](CO)[C@@H](O[C@H]7O[C@H](CO)[C@@H](O)[C@H](O)[C@H]7O)[C@H](O)[C@H]6O)nn5)cc(c24)C1=O)C(=O)N(CCCN(C)C)C3=O | 480 nM | 1800 nM | 800 nM | 2.3 | 30 | 3.8
8 | 50 nM |  |  |  | Active | Active | 10 °C |  |  |  |  | CN(C)CCCN1C(=O)c2ccc3c4c(c(NCc5cn(CCO[C@@H]6O[C@H](CO)[C@H](O)[C@H](O)[C@H]6O)nn5)cc(c24)C1=O)C(=O)N(CCCN(C)C)C3=O | 500 nM | 1940 nM | 13900 nM | 0.14 | 38.8 | 3.9
9 | 150 nM | 5.4% |  |  |  |  | 1 °C |  |  |  | 5 °C | O=C1c2ccc3c4c(c(NCc5cn(CCO[C@@H]6O[C@H](CO)[C@H](O)[C@H](O)[C@H]6O)nn5)cc(c24)C(=O)N1CCN1CCOCC1)C(=O)N(CCN1CCOCC1)C3=O | 3600 nM | 10400 nM | 27500 nM | 0.38 | 69.3 | 2.9
10 | 310 nM |  |  |  |  |  |  |  |  |  |  | O=C1c2ccc3c4c(c(NCc5cn(CCO[C@@H]6O[C@H](CO)[C@@H](O)[C@H](O)[C@H]6O)nn5)cc(c24)C(=O)N1CCN1CCOCC1)C(=O)N(CCN1CCOCC1)C3=O | 1750 nM | 7860 nM | 10500 nM | 0.7 | 25.3 | 4.5
11 | 50 nM | 8.1% |  |  |  |  |  |  |  |  |  | CN(C)CCCN1C(=O)c2ccc3c4c(c(NCc5cn(CCO[C@H]6O[C@H](CO)[C@@H](O)[C@H](O)[C@@H]6O)nn5)cc(c24)C1=O)C(=O)N(CCCN(C)C)C3=O | 430 nM | 950 nM | 300 nM | 3.2 | 19 | 2.2
12 | 60 nM | 4.3% | 23.1% | 20.7% | Active | Active | 10 °C | Active | Active | Active |  | CN(C)CCCN1C(=O)c2ccc3c4c(c(NCc5cn(CCS[C@@H]6O[C@H](CO)[C@@H](O[C@H]7O[C@H](CO)[C@@H](O)[C@H](O)[C@H]7O)[C@H](O)[C@H]6O)nn5)cc(c24)C1=O)C(=O)N(CCCN(C)C)C3=O | 300 nM | 2940 nM | 510 nM | 5.7 | 49 | 9.8
13 | 50 nM |  |  |  |  |  |  |  |  |  |  | CN(C)CCCN1C(=O)c2ccc3c4c(c(NCc5cn(CCS[C@@H]6O[C@H](CO)[C@@H](O)[C@H](O)[C@H]6O)nn5)cc(c24)C1=O)C(=O)N(CCCN(C)C)C3=O | 750 nM | 2750 nM | 1380 nM | 2 | 55 | 3.7
14 | 3040 nM | 6.7% | 3.5% | 3.3% |  |  |  |  |  |  |  | O=C1c2ccc3c4c(c(NCc5cn(CCS[C@@H]6O[C@H](CO)[C@@H](O[C@H]7O[C@H](CO)[C@@H](O)[C@H](O)[C@H]7O)[C@H](O)[C@H]6O)nn5)cc(c24)C(=O)N1CCN1CCOCC1)C(=O)N(CCN1CCOCC1)C3=O | 13700 nM | > 50000 nM | > 50000 nM |  | > 16 | > 3.6
15 | 80 nM |  |  |  |  |  |  |  |  |  |  | CN(C)CCCN1C(=O)c2ccc3c4c(c(NCc5cn(CCO[C@@H]6O[C@H](CO)[C@@H](O)[C@H](O)[C@H]6O)nn5)cc(c24)C1=O)C(=O)N(CCCN(C)C)C3=O | 460 nM | 920 nM | 790 nM | 1.2 | 11.5 | 2
